From ChEMBL document CHEMBL4325883, “Non-chelating p-phenylidene-linked bis-imidazoline analogs of known influenza virus endonuclease inhibitors: Synthesis and anti-influenza activity” (Eur J Med Chem, 2019)

Legend:
[1] = Cytotoxicity against MDCK cells after 24 hrs by MTT assay; type: cell-based, Canis lupus familiaris; settings: dog
Procedure, shortened: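 MDCK cells grown 24 h at 36 °C, 5% CO2 to confluence. Threefold dilutions in MEM added for 24 h. Cells washed twice with saline, then MTT in MEM for 1 h at 36 °C. Formazan dissolved in DMSO, OD read at 540 nm. CC50 (50% cell death) from four-parameter logistic fit.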

[2] = Selectivity index, ratio of CC50 for MDCK cells to IC50 for Influenza A virus (A/Puerto Rico/8/34(H1N1)) […] infected in MDCK cells; type: toxicity, cell-based; settings: dog, read-out: Ratio CC50/IC50
Procedure, shortened: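 SI computed as CC50/IC50. CC50 from the MTT assay on MDCK cells (24 h). IC50 is the concentration halving A/PR/8/34 (H1N1) titer in MDCK cells, measured by hemagglutination.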

| SMILES | CC50 at 24 h [1] | selectivity ratio [2] |
| --- | --- | --- |
| COc1ccc(N2CCN=C2c2ccc(C3=NCCN3c3ccc(OC)cc3)cc2)cc1 | 361 µM | 23 |
| Fc1ccc(N2CCN=C2c2ccc(C3=NCCN3c3ccc(F)cc3)cc2)cc1 | 144 µM | 12 |
| FC(F)(F)c1ccc(N2CCN=C2c2ccc(C3=NCCN3c3ccc(C(F)(F)F)cn3)cc2)nc1 | 455 µM | 4 |
| c1ccc(N2CCN=C2c2ccc(C3=NCCN3c3ccccc3)cc2)cc1 | > 817 µM | > 11 |
| c1cncc(N2CCN=C2c2ccc(C3=NCCN3c3cccnc3)cc2)c1 | > 813 µM | > 12 |
| c1ccc(N2CCN=C2c2ccc(C3=NCCN3c3ccccn3)cc2)nc1 | 127 µM | 4 |
| c1cnc(N2CCN=C2c2ccc(C3=NCCN3c3cnccn3)cc2)cn1 | > 809 µM | – |
| Clc1ccc(N2CCN=C2c2ccc(C3=NCCN3c3ccc(Cl)cc3)cc2)cc1 | 9 µM | 2 |
| c1ccc(N2CCN=C2c2ccc(C3=NCCN3)cc2)cc1 | > 1030 µM | > 34 |
| COc1ccc(N2CCN=C2c2ccc(C3=NCCN3)cc2)cc1 | 224 µM | 5 |
| Fc1ccc(N2CCN=C2c2ccc(C3=NCCN3)cc2)cc1 | > 971 µM | > 15 |
| CC(N)C12CC3CC(CC(C3)C1)C2 (stereo not drawn) [RIMANTADINE] | 62 µM | 6 |
